Measured values: ChEMBL document CHEMBL1255304, “In vitro phenotypic susceptibility of human immunodeficiency virus type 2 clinical isolates to protease inhibitors” (Antimicrob Agents Chemother, 2008)

Legend:
[1] = system: Human immunodeficiency virus 2; test: Antiviral activity against HIV 2 subtype A clinical isolate expressing 10V/I-40D-43I-56V-70K-82F-84V-89V-90M protease gene sequence from HIV2 infected patient plasma and PBMC obtained at T2 during compound treatment measured after 3 months; type: functional, organism-based; settings: Human immunodeficiency virus 2, subtype A
Outline: (§1)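 Virus isolated by PBMC coculture from patient samples taken before (T0) or during (T1, T2) protease inhibitor exposure, with protease genes sequenced from plasma and PBMC isolates. Susceptibility was tested in the ANRS PBMC assay, and the 50% inhibitory concentration (IC50) was reported.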

[2] = system: Human immunodeficiency virus 2; test: Antiviral activity against HIV 2 subtype B clinical isolate expressing 14Y-19P-33I-61N-71I-75M-84V-90M protease gene sequence from HIV2 infected patient plasma and PBMC obtained at T1 during compound treatment measured after 13 months; type: functional, organism-based; settings: Human immunodeficiency virus 2, subtype B\r\n; outline: as §1
[3] = system: Human immunodeficiency virus 2; test: Antiviral activity against HIV 2 subtype H expressing 10I-40P-41Y-60H-63N-70T-73G-89L-92E protease gene sequence from HIV2 infected patient plasma and PBMC obtained before compound treatment measured after 13 months; type: functional, organism-based; settings: Human immunodeficiency virus 2, subtype H; outline: as §1
[4] = (§2) Antiviral activity against Human immunodeficiency virus type 1 (BRU ISOLATE) after […]; type: functional; settings: Human immunodeficiency virus 1
[5] = system: Human immunodeficiency virus type 1 (BRU ISOLATE); test: as §2; type: functional
[6] = system: Human immunodeficiency virus 2; test: Antiviral activity against HIV 2 subtype A clinical isolate expressing 10I-40D-43I-70K-82F-84V-85L-89V-90M-91T/L-98N/K protease gene sequence from HIV2 infected patient plasma and PBMC obtained at T1 during compound treatment measured after 13 months; type: functional, organism-based; settings: Human immunodeficiency virus 2, subtype A; outline: as §1
[7] = system: Human immunodeficiency virus 2; test: Antiviral activity against HIV 2 subtype B clinical isolate expressing 14Y-19P-61N-64V-71I-90M-95I protease gene sequence from HIV2 infected patient plasma and PBMC obtained at T2 during compound treatment measured after 3 months; type: functional, organism-based; settings: Human immunodeficiency virus 2, subtype B\r\n; outline: as §1
[8] = system: Human immunodeficiency virus 2; test: Antiviral activity against HIV 2 subtype A clinical isolate expressing 10I-17D-40D-43I-45K/R-46V-54M-64I/V-69K/R-71V/I-90M protease gene sequence from HIV2 infected patient plasma and PBMC obtained at T1 during compound treatment measured after 13 months; type: functional, organism-based; settings: Human immunodeficiency virus 2, subtype A; outline: as §1
[9] = system: Human immunodeficiency virus 2; test: Antiviral activity against HIV 2 subtype B clinical isolate expressing 12Q-14R-17G/D-19P-61N-62I-92A protease gene sequence from HIV2 infected patient plasma and PBMC obtained before compound treatment measured after 13 months; type: functional, organism-based; settings: Human immunodeficiency virus 2, subtype B\r\n; outline: as §1
[10] = system: Human immunodeficiency virus 2; test: Antiviral activity against HIV 2 subtype B clinical isolate expressing 14Y-61N-99L protease gene sequence from HIV2 infected patient plasma and PBMC obtained before compound treatment measured after 13 months; type: functional, organism-based; settings: Human immunodeficiency virus 2, subtype B\r\n; outline: as §1
[11] = system: Human immunodeficiency virus 2; test: Antiviral activity against Human immunodeficiency virus type 2 (ISOLATE ROD) after 13 months; type: functional, organism-based; settings: Human immunodeficiency virus 2, ISOLATE ROD
Outline: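 Reference strain ROD was tested in the ANRS PBMC assay alongside the clinical isolates, and the 50% inhibitory concentration (IC50) was reported.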

[12] = system: Human immunodeficiency virus 2; test: Antiviral activity against HIV 2 subtype H expressing 10I-34E-40P-41Y-60H-63N-70T-73G-82F-89L-92E protease gene sequence from HIV2 infected patient plasma and PBMC obtained at T1 during compound treatment measured after 13 months; type: functional, organism-based; settings: Human immunodeficiency virus 2, subtype H; outline: as §1
[13] = system: Human immunodeficiency virus 2; test: Antiviral activity against HIV 2 subtype B clinical isolate expressing 12T-14Y-19P-40N-41D-61N-62I-96S-99L protease gene sequence from HIV2 infected patient plasma and PBMC obtained before compound treatment measured after 13 months; type: functional, organism-based; settings: Human immunodeficiency virus 2, subtype B\r\n; outline: as §1
[14] = system: Human immunodeficiency virus 2; test: Antiviral activity against HIV 2 subtype A clinical isolate expressing 14H-17D-43T-68N/D protease gene sequence from HIV2 infected patient plasma and PBMC obtained before compound treatment measured after 13 months; type: functional, organism-based; settings: Human immunodeficiency virus 2, subtype A; outline: as §1
[15] = system: Human immunodeficiency virus 2; test: Antiviral activity against HIV 2 subtype A clinical isolate expressing 10I-17D-40D-43I-46V-66V/A-70R/K protease gene sequence from HIV2 infected patient plasma and PBMC obtained before compound treatment measured after 13 months; type: functional, organism-based; settings: Human immunodeficiency virus 2, subtype A; outline: as §1
[16] = system: Human immunodeficiency virus 2; test: Antiviral activity against HIV 2 subtype A clinical isolate expressing 14H-40D-70K-72R/K-91T/S protease gene sequence from HIV2 infected patient plasma and PBMC obtained before compound treatment measured after 13 months; type: functional, organism-based; settings: Human immunodeficiency virus 2, subtype A; outline: as §1
[17] = system: Human immunodeficiency virus 2; test: Antiviral activity against HIV 2 subtype A clinical isolate expressing 14H-60K/N-65E protease gene sequence from HIV2 infected patient plasma and PBMC obtained before compound treatment measured after 13 months; type: functional, organism-based; settings: Human immunodeficiency virus 2, subtype A; outline: as §1
[18] = system: Human immunodeficiency virus 2; test: Antiviral activity against HIV 2 subtype A clinical isolate expressing 5L/F-14Y/H-17G/D-43T-54I/M-62V/A-70R/K-71I protease gene sequence from HIV2 infected patient plasma and PBMC obtained at T1 during compound treatment measured after 13 months; type: functional, organism-based; settings: Human immunodeficiency virus 2, subtype A; outline: as §1
[19] = system: Human immunodeficiency virus 2; test: Antiviral activity against HIV 2 subtype A clinical isolate expressing 54M-65E-71I-74N-90M protease gene sequence from HIV2 infected patient plasma and PBMC obtained at T1 during compound treatment measured after 13 months; type: functional, organism-based; settings: Human immunodeficiency virus 2, subtype A; outline: as §1

Compound | IC50 [1] [nM] | IC90 [1] [nM] | IC50 [2] [nM] | IC90 [2] [nM] | IC50 [3] [nM] | IC90 [3] [nM] | IC50 [4] [nM] | IC50 [6] [nM] | IC90 [6] [nM] | IC50 [7] [nM] | IC90 [7] [nM] | IC50 [8] [nM] | IC90 [8] [nM] | IC50 [9] [nM] | IC90 [9] [nM] | IC50 [10] [nM] | IC90 [10] [nM] | IC50 [11] [nM] | IC90 [11] [nM] | IC50 [12] [nM] | other results
CC(C)CN(C[C@@H](O)[C@H](Cc1ccccc1)NC(=O)O[C@H]1CCOC1)S(=O)(=O)c1ccc(N)cc1 [AMPRENAVIR] | 12000 | 95000 | 14000 | 110000 | 900 | 2700 | 20 | 12000 | 96000 | 17000 | 140000 | 9500 | 31000 | 400 | 2800 | 600 | 4600 | 600 | 4600 | 10000 | IC90 [5]: 200 nM; IC90 [12]: 82000 nM; IC50 [13]: 400 nM; IC90 [13]: 2400 nM; IC50 [14]: 600 nM; IC90 [14]: 3800 nM; IC50 [15]: 400 nM; IC90 [15]: 3500 nM; IC50 [16]: 300 nM; IC90 [16]: 1600 nM; IC50 [17]: 900 nM; IC90 [17]: 6800 nM; IC50 [18]: 4400 nM; IC90 [18]: 13000 nM; IC50 [19]: 4000 nM; IC90 [19]: 60000 nM
Cc1c(O)cccc1C(=O)N[C@@H](CSc1ccccc1)[C@H](O)CN1C[C@H]2CCCC[C@H]2C[C@H]1C(=O)NC(C)(C)C [NELFINAVIR] | 10000 | 81000 | 14000 | 107000 | 40 | 300 | 2 | > 17600 | > 17600 | > 17600 | > 17600 | 1200 | 15000 | 40 | 800 | 200 | 1000 | 50 | 900 | 9000 | IC90 [4]: 100 nM; IC90 [12]: 24000 nM; IC50 [13]: 60 nM; IC90 [13]: 200 nM; IC50 [14]: 30 nM; IC90 [14]: 300 nM; IC50 [15]: 50 nM; IC90 [15]: 400 nM; IC50 [16]: 200 nM; IC90 [16]: 400 nM; IC50 [17]: 60 nM; IC90 [17]: 800 nM; IC50 [18]: 14000 nM; IC90 [18]: 110000 nM; IC50 [19]: 3800 nM; IC90 [19]: 53000 nM
CC(C)(C)NC(=O)[C@@H]1C[C@@H]2CCCC[C@@H]2CN1C[C@@H](O)[C@H](Cc1ccccc1)NC(=O)[C@H](CC(N)=O)NC(=O)c1ccc2ccccc2n1 [SAQUINAVIR] | 22000 | 180000 | 8200 | 65000 | 30 | 300 | 10 | 6400 | 51000 | 6700 | 52000 | 90 | 700 | 60 | 300 | 14000 | 82000 | 10 | 90 | 7300 | IC90 [4]: 40 nM; IC90 [12]: 31000 nM; IC50 [13]: 7 nM; IC90 [13]: 20 nM; IC50 [14]: < 6 nM; IC90 [14]: < 6 nM; IC50 [15]: 2 nM; IC90 [15]: 20 nM; IC50 [16]: 5 nM; IC90 [16]: 20 nM; IC50 [17]: 5 nM; IC90 [17]: 50 nM; IC50 [18]: > 12500 nM; IC90 [18]: > 12500 nM; IC50 [19]: > 12500 nM; IC90 [19]: > 12500 nM
CCC[C@@]1(CCc2ccccc2)CC(O)=C([C@H](CC)c2cccc(NS(=O)(=O)c3ccc(C(F)(F)F)cn3)c2)C(=O)O1 [TIPRANAVIR] | 4800 | 29000 | 4800 | 17000 | 400 | 800 | 50 | 2800 | 16000 | 4000 | 12000 | 4100 | 23000 | 300 | 2600 | 400 | 1700 | 400 | 3500 | 7300 | IC90 [4]: 400 nM; IC90 [12]: 16000 nM; IC50 [13]: 400 nM; IC90 [13]: 3000 nM; IC50 [14]: 300 nM; IC90 [14]: 2200 nM; IC50 [15]: 300 nM; IC90 [15]: 2700 nM; IC50 [16]: 400 nM; IC90 [16]: 4200 nM; IC50 [17]: 300 nM; IC90 [17]: 2500 nM; IC50 [18]: 6700 nM; IC90 [18]: 26000 nM; IC50 [19]: 4700 nM; IC90 [19]: 14000 nM
